Apaf-1 inh: blocks human Apaf-1 apoptosome activity; AID 489030; 330,000 tested, 0.71% active; O14727; reconstituted apoptosome caspase-3 activity, DEVD-Rh110 fluorescence; inhibition, % at 20 µM; active = inhibition of at least 40% at 20 µM;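 note: plate controls were DMSO wells for no effect and DEVD-CHO caspase inhibitor wells for full effect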
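System: Apoptosome proteins | Medium: Hepes pH 7.5 with detergent and BSA | Also added: Cytochrome c trigger plus (Z-DEVD)2-Rh110 caspase-3 substrate | Incubation: 30 min compound preincubation, 50 min activation, room temperature | Detection: Rhodamine 110 fluorescence at Ex 480/Em 540 nm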
UBC13 inh: blocks human UBC13 polyubiquitin chain formation | P61088 | TR-FRET | inhibition, % at 20 µM | 330,000 tested, 0.47% active | AID 485273; in the data active = inhibition above about 45%, passing the limit was not always enough; inconclusive = no clear call, values can overlap the other calls
Target sequence (P61088 whole entry, looked up): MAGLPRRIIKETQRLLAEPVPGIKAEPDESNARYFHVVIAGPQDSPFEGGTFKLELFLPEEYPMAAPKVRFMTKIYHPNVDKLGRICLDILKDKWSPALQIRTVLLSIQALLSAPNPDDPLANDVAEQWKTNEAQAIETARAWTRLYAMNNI
SENP6 block: blocks the human protease SENP6; Q9GZR1; Recombinant SENP6 catalytic domain, aminoluciferin luminescence; inhibition, % at 10 µM; 330,000 tested, 1.8% active;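 active = inhibition above about 50% at the single tested dose, limit read from the data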;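 note: plate controls were DMSO wells with enzyme for no effect and DMSO wells lacking enzyme for full effect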
SENP8 block-1: SENP8 protease inhibition; inhibition, % at 10 µM; Q96LD8; 330,000 tested, 1.2% active; purified SENP8, Z-RLRGG-aminoluciferin cleavage, luminescence; AID 2540; in the data active = inhibition above about 50%
Target sequence (Q96LD8 whole entry, looked up): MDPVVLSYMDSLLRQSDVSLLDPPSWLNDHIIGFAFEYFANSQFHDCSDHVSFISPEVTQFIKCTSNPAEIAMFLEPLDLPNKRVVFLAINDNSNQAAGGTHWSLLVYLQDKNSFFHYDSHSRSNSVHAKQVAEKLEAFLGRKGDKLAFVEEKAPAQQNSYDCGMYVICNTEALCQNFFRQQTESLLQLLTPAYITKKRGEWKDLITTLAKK
SENP8 block-2: blocks human SENP8 cleavage of Nedd8 substrate; inhibition, % at 20 µM; 360,000 tested, 0.64% active; recombinant SENP8, Nedd8 substrate fluorescence; Q96LD8; in the data active = inhibition mostly above about 40%, no sharp cut-off; inactive = mostly below about 27%
SENP7 block: inhibitors of human SENP7 protease; recombinant SENP7, Z-RLRGG-aminoluciferin luminescence, 40 min; inhibition, % at 5 µM; 330,000 tested, 1.5% active;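 active = inhibition above about 50% at the single test dose, limit read from the data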;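 note: plate controls were DMSO with enzyme for no effect and no enzyme buffer wells for full effect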
SENP8 conf: confirmation of human SENP8 protease inhibitors; shares compounds with SENP7 block; Recombinant SENP8, Z-RLRGG-aminoluciferin luminescence, 60 min; inhibition, % at 12.5 µM; 6,200 tested, 40% active;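 active = mean inhibition across replicates above about 50%, limit read from the data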
SENP6 confirm: human SENP6 inhibition, confirmed; shares compounds with SENP7 block; recombinant SENP6, Z-RLRGG-aminoluciferin luminescence; inhibition, % at 12.5 µM; 6,200 tested, 58% active; AID 488915
SENP7 conf: human SENP7 inhibition, confirmed | shares compounds with SENP7 block | recombinant SENP7, Z-RLRGG-aminoluciferin luminescence, 40 min | inhibition, % at 12.5 µM | 6,200 tested, 69% active
Casp3 SENP sel: caspase-3 inhibition (SENP selectivity assay) | purified caspase-3, Z-DEVD-aminoluciferin luminescence, 60 min | inhibition, % at 12.5 µM | 6,200 tested, 60% active | AID 488918 | shares compounds with SENP7 block;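 active = mean inhibition above about 50%, limit read from the data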;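 note: plate controls were enzyme with DMSO for no effect and wells without caspase-3 for full effect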
Target sequence (P42574 28-227 limits assumed): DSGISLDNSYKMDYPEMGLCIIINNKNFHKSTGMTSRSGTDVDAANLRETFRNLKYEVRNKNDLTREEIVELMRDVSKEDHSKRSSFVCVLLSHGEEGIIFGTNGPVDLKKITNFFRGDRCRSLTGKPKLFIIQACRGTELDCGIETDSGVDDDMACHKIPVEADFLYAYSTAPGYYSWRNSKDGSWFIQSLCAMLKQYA
SENP luc ctr: counter-screen for SENP inhibitors: luminescence interference; shares compounds with SENP7 block; Pre-incubated SENP8/Z-RLRGG-aminoluciferin, luciferase luminescence interference; inhibition, % at 12.5 µM; 6,200 tested, 39% active; AID 488919;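 active = mean inhibition above about 50% when retested at one dose, limit read from the data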;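 note: plate controls were DMSO wells with completed reaction for no effect and substrate without enzyme for full effect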
Casp3 counter: inhibits human caspase-3 in UBC13 counter-screen; 1,400 tested, 4% active; shares compounds with UBC13 inh; Recombinant caspase-3, Caspase-Glo 3/7 luminescence, 60 min; inhibition, % at 20 µM;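 active = mean inhibition across replicates above about 26%, limit read from the data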;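 note: plate controls were DMSO with caspase-3 for no effect and DMSO wells lacking enzyme for full effect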
UBC13 conf: confirmation of human UBC13 polyubiquitin inhibitors; UBC13 polyubiquitination, TR-FRET, biochemical; shares compounds with UBC13 inh; inhibition, % at 10 µM; 1,400 tested, 68% active; in the data active = inhibition above about 45%; inconclusive = no clear call, values can overlap the other calls
Apaf-1 inh conf2: confirmation of Apaf-1 inhibitors; reconstituted apoptosome, caspase-3 DEVD-Rh110 fluorescence; 1,800 tested, 25% active; inhibition, % at 20 µM; shares compounds with Apaf-1 inh; AID 504614;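 active = mean inhibition of at least 40% at 20 µM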;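 note: plate controls were DMSO wells for no effect and DEVD-CHO caspase inhibitor control wells for full effect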
Rh110 interf inh: Rh110 signal interference in Apaf-1 inhibitor counter-screen. shares compounds with Apaf-1 inh. Rh110 fluorescence interference, quenched caspase reaction. activation (fluorescence interference), % at 20 µM. 1,800 tested, under 10 active. AID 504615;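 active = signal rise of 40% or more at 20 µM, treated as a fluorescence artifact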
Active calls of the source: *; i = inactive; u = inconclusive; x = no result given. Rows were chosen to be rich in hits. Some 3.1% of all compounds tested hit in one or more screens of this group.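 Rule for the calls, unless noted: active = mean inhibition above about 50% in the one-dose retest (limit read from the data); inactive = the rest.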

SMILES	Apaf-1 inh	UBC13 inh	SENP6 block	SENP8 block-1	SENP8 block-2	SENP7 block	SENP8 conf	SENP6 confirm	SENP7 conf	Casp3 SENP sel	SENP luc ctr	others
CC(=O)N1CCc2cc([N+](=O)[O-])ccc21	x	x	x	x	31	x	x	x	x	x	x
O=C(CC[C@H]1O[C@@H](n2cnc3c(NC(=O)c4ccccc4)ncnc32)[C@H](O)[C@@H]1O)NCCCN1CCOCC1	x	x	x	x	14	x	x	x	x	x	x
CC1(C(=O)NS(=O)(=O)c2cccc(Cl)c2)CCN1C(=O)CCc1cccs1 (stereo not drawn)	x	x	x	x	10	x	x	x	x	x	x
Nc1n[nH]c(N)c1N=Nc1cccc(C(F)(F)F)c1	13	-8	1	-18	44*	-1	x	x	x	x	x
O=C(Cc1cccs1)Nc1ccccc1C(=O)O	-19	0	63*	45	6	31	52*	50*	84*	88*	71*
CCc1ccc2nc(N(CCCN(C)C)C(=O)c3ccc(C(=O)c4ccccc4)cc3)sc2c1	24	74*	-23	2	14	4	x	x	x	x	x	Casp3 counter=-4;UBC13 conf=108*
Cc1cc(C)n2nc(CNS(=O)(=O)c3ccc(C(C)(C)C)cc3)nc2n1	x	x	x	x	10	x	x	x	x	x	x
Cc1ccccc1N1CC(=O)N(c2ccccc2C)CC1=O	-4	5	1	0	26	2	x	x	x	x	x
Cc1ccnc(NC(=O)c2ccc3c(c2)S(=O)(=O)c2ccccc2C3=O)c1	12	-2	87*	84*	39	92*	11	6	97*	64*	13
COCCCNC(=S)NNC(=O)c1ccccc1Br	-7	-5	3	3	18	4	x	x	x	x	x
CCOC(=O)C1(C)CCCN(C(=O)c2cccc(C(F)(F)F)c2)C1 (stereo not drawn)	x	x	x	x	5	x	x	x	x	x	x
C=CCc1cccc(/C=N/NC(=O)CNc2cccc3ccccc23)c1O	96*	-17	72*	34	-216	31	7	7	18	13	10	Apaf-1 inh conf2=13;Rh110 interf inh=4
COc1cc(NC(C)CCCN)c2ncccc2c1Oc1ccccc1 (stereo not drawn)	70*	1	74*	34	-13	30	15	28	18	9	3	Apaf-1 inh conf2=32;Rh110 interf inh=2
COc1ccc(/C=N/Nc2cc(C)nc3ccc(OC)cc23)c(OC)c1	43*	102*	2	-13	-284	-4	x	x	x	x	x	Casp3 counter=4;UBC13 conf=122*;Apaf-1 inh conf2=0;Rh110 interf inh=7
COCCNC(=O)c1c(N)n(-c2ccccc2)c2nc3ccccc3nc12	81*	-25	62*	39	-258	0	10	16	8	2	3	Apaf-1 inh conf2=24;Rh110 interf inh=6
CN1CCc2cc3c(c4c2[C@H]1[C@H](O)c1ccccc1-4)OCO3	48*	-85	59*	16	-15	43	33	78*	64*	70*	9	Apaf-1 inh conf2=34;Rh110 interf inh=3
OC[C@@H]1CN(Cc2ccc3c(c2)OCO3)C[C@H](n2cnc3c(N4CCOCC4)ncnc32)O1	x	x	x	x	14	x	x	x	x	x	x
COc1cc2ccc(-c3ccc4ccccc4n3)cc2cc1OC	x	x	x	x	-474	x	x	x	x	x	x
CCOc1ccc(NC(=S)Nc2cccc3cnccc23)cc1	96*	-27	87*	-3	-42	63*	13	33	22	12	16	Apaf-1 inh conf2=17;Rh110 interf inh=-4
CNC(=O)C[C@@H]1C(=O)N(c2ccc(Br)cc2)CC1(C)C	x	x	x	x	4	x	x	x	x	x	x
CC(=O)NNC(=S)Nc1cc(S(=O)(=O)N(C)C)ccc1C	-4	15	0	-4	7	6	x	x	x	x	x
O=C(O)[C@H]1CCCC[C@H]1C(=O)NCCc1ccccc1	-18	67*	-5	1	7	3	x	x	x	x	x	Casp3 counter=0;UBC13 conf=9
O=C(CCCn1c(=O)c2ccccc2n(Cc2cccc(F)c2)c1=O)NC1CCN(Cc2ccccc2)CC1	-16	100*	23	4	x	6	x	x	x	x	x	Casp3 counter=4;UBC13 conf=112*
CN(C)C/C=C/C(=O)Nc1cccc(-c2c[nH]c3ncnc(Oc4ccc(NC(=O)CC(=O)Nc5ccc(F)cc5)cc4F)c23)c1	63*	112*	-5	0	12	-4	x	x	x	x	x	Casp3 counter=3;UBC13 conf=117*;Apaf-1 inh conf2=22;Rh110 interf inh=1
CCNC(=O)N(C)c1c(CC)nc2ccc(C(=O)N3CCN(S(=O)(=O)CC)CC3)cn12	x	x	x	x	1	x	x	x	x	x	x
CCN1CCN(C2=C(NS(=O)(=O)c3ccc(C)cc3)C(=O)c3ccccc3C2=O)CC1	77*	-82	52*	30	43*	21	-4	26	6	3	-4	Apaf-1 inh conf2=35;Rh110 interf inh=4
COc1cccc2oc3ccc(C#CC4(N)CCCCC4)cc3c(=O)c12	22	53*	54*	31	i	13	55*	52*	81*	70*	13	Casp3 counter=80*;UBC13 conf=40
COc1ccc(Cl)cc1C(=O)Nc1ccc2c(c1)OCCO2	11	4	-20	-12	22	-12	x	x	x	x	x
CCN(CC)Cc1cc2[nH]c3c4ccc(Cl)cc4ncc3c2cc1OC	21	67*	5	3	-157	10	x	x	x	x	x	Casp3 counter=2;UBC13 conf=10
COc1ccccc1C1Nc2cccc3cccc(c23)N1	51*	-10	60*	31	-178	13	15	12	3	-2	-3	Apaf-1 inh conf2=31;Rh110 interf inh=7

Screens (PubChem)
